The test system of one test is Eimeria acervulina. In words: Anticoccidial activity in chicken against Eimeria acervulina. In kind it is functional. Also on record: Reduction: concentration or dose not given beside the values. The gist of the method:
(§1)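 3-Day-old chicks infected separately with E. tenella or E. acervulina; test compound given mixed in the feed at the stated rates. Activity was scored as percent suppression of oocyst production versus infected, unmedicated controls. Toxicity was judged from average weight gain relative to uninfected controls.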

In another test the test system is Eimeria tenella. In words: Anticoccidial activity in chicken against E. tenella. In kind it is functional. Also on record: Reduction: concentration or dose not given beside the values. The method, boiled down:
as §1

The species entered for test [1] is Gallus gallus. In words: The compound was tested for anti-coccidial activity in chicken against E. brunetti (FS-103) measured at dose 125(ppm in diet). Type of test: functional.
For test [2], the species on record is Gallus gallus. In words: The compound was tested for anti-coccidial activity in chicken against E. hagani(DP-786) measured at dose 125(ppm in diet). Type of test: functional.
For test [3], the species on record is Gallus gallus. In words: The compound was tested for anti-coccidial activity in chicken against E. maxima(DP-776) measured at dose 125(ppm in diet). In kind it is functional.
The species entered for test [4] is Gallus gallus. Briefly: The compound was tested for anti-coccidial activity in chicken against E. praecox(DP-785) measured at dose 125(ppm in diet). In kind it is functional.
Test [5] is filed under the species Gallus gallus. Briefly: The compound was tested for anti-coccidial activity in chicken against E. mitis(LS-84) measured at dose 125(ppm in diet). Type of test: functional.
Test [6] is filed under the species Gallus gallus. Briefly: The compound was tested for anti-coccidial activity in chicken against E. tenella(DP-761) measured at dose 125(ppm in diet). In kind it is functional.
Test [7] is filed under the species Gallus gallus. Briefly: The compound was tested for anti-coccidial activity in chicken against E. acervulina (DP-761) measured at dose 125(ppm in diet). Type of test: functional.
Test [8] is filed under the species Gallus gallus. In words: The compound was tested for anti-coccidial activity in chicken against E. acervulina; Inactive. Type of test: functional, organism-based. The gist of the method: as §1
The species entered for test [9] is Gallus gallus. In words: The compound was tested for anti-coccidial activity in chicken against E. acervulina (DP-761) measured at dose 33(ppm in diet). In kind it is functional.
For test [10], the species on record is Gallus gallus. Briefly: The compound was tested for anti-coccidial activity in chicken against E. brunetti (FS-103) measured at dose 33(ppm in diet). In kind it is functional.
For test [11], the species on record is Gallus gallus. In words: The compound was tested for anti-coccidial activity in chicken against E. hagani(DP-786) measured at dose 33(ppm in diet). Type of test: functional.
For test [12], the species on record is Gallus gallus. In words: The compound was tested for anti-coccidial activity in chicken against E. maxima(DP-776) measured at dose 33(ppm in diet). In kind it is functional.
The species entered for test [13] is Gallus gallus. In words: The compound was tested for anti-coccidial activity in chicken against E. praecox(DP-785) measured at dose 33(ppm in diet). Type of test: functional.
The species named for test [14] is Gallus gallus. Briefly: The compound was tested for anti-coccidial activity in chicken against E. mitis(LS-84) measured at dose 33(ppm in diet). Type of test: functional.
Test [15] is filed under the species Gallus gallus. In words: The compound was tested for anti-coccidial activity in chicken against E. tenella(DP-761) measured at dose 33(ppm in diet). Type of test: functional.
The species named for test [16] is Gallus gallus. In words: The compound was tested for anti-coccidial activity in chicken against Eimeria brunetti (FS-103) measured at dose 60 (ppm in diet). Type of test: functional.
Test [17] is filed under the species Gallus gallus. In words: The compound was tested for anti-coccidial activity in chicken against Eimeria hagani (DP-786) measured at dose 60 (ppm in diet). Type of test: functional.
For test [18], the species on record is Gallus gallus. Briefly: The compound was tested for anti-coccidial activity in chicken against Eimeria maxima (DP-776) measured at dose 60 (ppm in diet). In kind it is functional.
Test [19] is filed under the species Gallus gallus. Briefly: The compound was tested for anti-coccidial activity in chicken against Eimeria praecox (DP-785) measured at dose 60 (ppm in diet). Type of test: functional.
The species named for test [20] is Gallus gallus. Briefly: The compound was tested for anti-coccidial activity in chicken against Eimeria mitis (LS-84) measured at dose 60 (ppm in diet). Type of test: functional.
The species named for test [21] is Gallus gallus. Briefly: The compound was tested for anti-coccidial activity in chicken against Eimeria praecox (DP-785) measured at dose 100 (ppm in diet). Type of test: functional.
The species entered for test [22] is Gallus gallus. In words: The compound was tested for anti-coccidial activity in chicken against Eimeria acervulina (DP-761) measured at dose 100 (ppm in diet). Type of test: functional.
The species entered for test [23] is Gallus gallus. In words: The compound was tested for anti-coccidial activity in chicken against Eimeria brunetti (FS-103) measured at dose 100 (ppm in diet). In kind it is functional.
The species entered for test [24] is Gallus gallus. Briefly: The compound was tested for anti-coccidial activity in chicken against Eimeria hagani (DP-786) measured at dose 100 (ppm in diet). In kind it is functional.
The species entered for test [25] is Gallus gallus. In words: The compound was tested for anti-coccidial activity in chicken against Eimeria maxima (DP-776) measured at dose 100 (ppm in diet). Type of test: functional.
The species named for test [26] is Gallus gallus. In words: The compound was tested for anti-coccidial activity in chicken against Eimeria mitis (LS-84) measured at dose 100 (ppm in diet). Type of test: functional.
Test [27] is filed under the species Gallus gallus. In words: The compound was tested for anti-coccidial activity in chicken against Eimeria tenella (DP-761) measured at dose 100 (ppm in diet). Type of test: functional. The method, boiled down: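 Test article mixed into the feed at the stated rates and given to 3-day-old chicks infected with […]. Each Eimeria species was inoculated separately. Activity was scored as percent suppression of oocyst output relative to infected, unmedicated controls. Toxicity was judged from average weight gain relative to uninfected controls.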

Activity calls are given as the source filed them. No cut-off for these calls is given here.

Turning to `NC(=O)c1nnn(Cc2cc(Cl)cc(Cl)c2)c1N`, the MED in the test on Eimeria acervulina and in the test with Eimeria tenella was more than 125 ppm each time.

As to `NC(=O)c1nnn(Cc2cc(Cl)c(C(=O)c3ccc(Cl)cc3)c(Br)c2)c1N`, the Reduction with Eimeria acervulina and in the test with Eimeria tenella was 90% in each case.

Take `NC(=O)c1nnn(Cc2cc(Cl)c(C(=O)c3ccc(F)cc3)c(Cl)c2)c1N`: the Reduction in the test on Eimeria acervulina and with Eimeria tenella was 90% throughout.

`NC(=O)c1nnn(Cc2ccc(C(=O)c3ccc(Cl)cc3Cl)c(Cl)c2)c1N` registered an MED in the test on Eimeria acervulina of more than 250 ppm. Further, the Reduction with Eimeria tenella is 90%.

With `Cc1cc(C)nc(O)n1.O=C(Nc1ccc([N+](=O)[O-])cc1)Nc1ccc([N+](=O)[O-])cc1` [NICARBAZIN], the Reduction with Eimeria acervulina was 80%; in the test listed under Gallus gallus [1], 100%; in the test listed under Gallus gallus [2], 0%; in the test filed under Gallus gallus [3], 21%; in the test filed under Gallus gallus [4], 34%; in the test on Eimeria tenella, 80%. Moreover, the Reduction is on record as 100% in the test filed under Gallus gallus [5], 100% in the test listed under Gallus gallus [6] and 0% in the test listed under Gallus gallus [7].

For the molecule `NC(=O)c1nnn(Cc2ccccc2)c1N`, the Reduction result in the test filed under Gallus gallus [8] was “inactive”.

In the test with Eimeria acervulina, `NC(=O)c1nnn(Cc2ccc(C(=O)c3c(Cl)cc(Cl)cc3Cl)cc2)c1N` registered a Reduction of 90%. The MED with Eimeria tenella is more than 250 ppm.

Take `NC(=O)c1ncn(Cc2ccc(Cl)c(Cl)c2)c1N`: the Reduction in the test with Eimeria acervulina and in the test with Eimeria tenella was more than 99% in each case.

As to `COC(=O)c1ccc(C(=O)c2c(Cl)cc(Cn3nnc(C(N)=O)c3N)cc2Cl)cc1`, the MED with Eimeria acervulina and in the test on Eimeria tenella was more than 250 ppm each time.

For `NC(=O)c1nnn(Cc2cc(Cl)c(C(=O)c3ccc(C(Cl)=C(Cl)Cl)cc3)c(Cl)c2)c1N`, the results for the Reduction with Eimeria acervulina and in the test on Eimeria tenella were 90% and 80%, respectively.

Consider `NC(=O)c1nnn(Cc2cc(Cl)c(C(=O)c3ccccc3)c(Cl)c2)c1N`, for which the Reduction in the test with Eimeria acervulina and in the test with Eimeria tenella was 90% each time.

For `NC(=O)c1nnn(Cc2cc(Cl)c(C(=O)c3cc(Cl)cc(Cl)c3)c(Cl)c2)c1N`, the Reduction with Eimeria acervulina and with Eimeria tenella was more than 99% in each case.

Regarding `CCCc1ncc(C[n+]2ccccc2C)c(N)n1.Cl.[Cl-]` [AMPROLIUM], the Reduction with Eimeria acervulina amounted to 80%; in the test filed under Gallus gallus [1] it was 79%; in the test filed under Gallus gallus [2], 0%; in the test listed under Gallus gallus [3], 0%; in the test listed under Gallus gallus [4], 18%; with Eimeria tenella, 80%. The values for the Reduction in the test listed under Gallus gallus [5], in the test listed under Gallus gallus [6] and in the test filed under Gallus gallus [7] were 36%, 100% and 7%, respectively.

Take `NC(=O)c1nnn(Cc2cc(F)c(C(=O)c3ccc(Cl)cc3)c(Cl)c2)c1N`: the Reduction in the test with Eimeria acervulina and in the test on Eimeria tenella was 90% each time.

Regarding `NC(=O)c1nnn(Cc2ccc(Cl)c(C(=O)c3ccc(Cl)cc3)c2)c1N`, the Reduction in the test on Eimeria acervulina and in the test on Eimeria tenella was 90% each time.

Molecule `NC(=O)c1nnn(Cc2ccc(C(=O)c3ccc(Cl)cc3)c(Cl)c2)c1N` had a Reduction in the test on Eimeria acervulina of 90%. Further, the MED in the test on Eimeria tenella was more than 500 ppm.

On to `NC(=O)c1nnn(Cc2ccc(Cl)c(Cl)c2)c1N`, for which the Reduction with Eimeria acervulina and in the test on Eimeria tenella was 80% each time.

With `NC(=O)c1nnn(Cc2ccc(C(=O)c3c(Cl)cccc3Cl)cc2)c1N`, the MED with Eimeria acervulina and in the test on Eimeria tenella was more than 250 ppm throughout.

With `NC(=O)c1nnn(Cc2cc(Cl)c(C(=O)c3ccc(Cl)c(Cl)c3)c(Cl)c2)c1N`, the Reduction with Eimeria acervulina and in the test on Eimeria tenella was 90% throughout.

`N=C(N/N=C/c1ccc(Cl)cc1)N/N=C/c1ccc(Cl)cc1` [ROBENIDINE]: the Reduction in the test on Eimeria acervulina came to 80%; in the test listed under Gallus gallus [9], 99.9%; in the test listed under Gallus gallus [10], 100%; in the test listed under Gallus gallus [11] it was 0%; in the test listed under Gallus gallus [12], 21%; in the test filed under Gallus gallus [13], 54%. Further, the figures for the Reduction in the test on Eimeria tenella, in the test filed under Gallus gallus [14] and in the test listed under Gallus gallus [15] were 80%, 100% and 0%, respectively.

`CC[C@@H](C(=O)[C@@H](C)[C@@H](O)[C@H](C)[C@@H]1O[C@@H]([C@@H](CC)C(=O)O)CC[C@@H]1C)[C@H]1O[C@]2(C=C[C@@H](O)[C@]3(CC[C@@](C)([C@H]4CC[C@](O)(CC)[C@H](C)O4)O3)O2)[C@H](C)C[C@@H]1C` [SALINOMYCIN]: the Reduction was 74% in the test filed under Gallus gallus [16]; 0% in the test filed under Gallus gallus [17]; 0% in the test listed under Gallus gallus [18]; 62% in the test filed under Gallus gallus [19]; 85% in the test on Eimeria tenella; 91% in the test filed under Gallus gallus [20].

Turning to `NC(=O)c1nnn(Cc2cc(Cl)c(C(=O)c3ccc(I)cc3)c(Cl)c2)c1N`, the Reduction in the test with Eimeria acervulina was 90%; in the test with Eimeria tenella it was more than 99%.

Molecule `NC(=O)c1nnn(Cc2cccc(C(=O)c3ccc(Cl)cc3)c2)c1N` yielded a Reduction with Eimeria acervulina of 90%. Besides, the MED in the test with Eimeria tenella was more than 500 ppm.

For `NC(=O)c1nnn(Cc2cc(Cl)c(C(=O)c3ccc(Br)cc3)c(Cl)c2)c1N`, the Reduction came out at 80% with Eimeria acervulina and 90% in the test with Eimeria tenella.

As for `NC(=O)c1nnn(Cc2ccc(C(=O)c3ccc(Cl)cc3)cc2)c1N`, the Minimum active dose in the test with Eimeria acervulina is more than 500 ppm. The molecule further showed an MED in the test on Eimeria tenella of more than 500 ppm.

For `NC(=O)c1nnn(Cc2ccc(Cl)cc2)c1N`, in the test on Eimeria acervulina, the Reduction came out at 80%. For the same molecule, the MED in the test on Eimeria tenella was more than 1000 ppm.

Turning to `Nc1ncnc2c1ncn2Cc1c(F)cccc1Cl` [ARPRINOCID], the Reduction in the test on Eimeria acervulina and in the test with Eimeria tenella was 80% each time.

As to `CC[C@@H](C(=O)[C@@H](C)[C@@H](O)[C@H](C)CCc1ccc(C)c(O)c1C(=O)O)[C@H]1O[C@](CC)([C@H]2CC[C@](O)(CC)[C@H](C)O2)C[C@@H]1C` [LASALOCID], the Reduction in the test filed under Gallus gallus [21] was 34%; in the test with Eimeria acervulina, 80%; in the test filed under Gallus gallus [22], 16%; in the test filed under Gallus gallus [23], 100%; in the test listed under Gallus gallus [24] it was 74%; in the test filed under Gallus gallus [25] it was 100%. The Reduction in the test listed under Gallus gallus [26] worked out at 100%; in the test with Eimeria tenella, 80%; in the test listed under Gallus gallus [27] it was 100%.

`N#Cc1ccc(C(=O)c2c(Cl)cc(Cn3nnc(C(N)=O)c3N)cc2Cl)cc1`: the Reduction with Eimeria acervulina and in the test with Eimeria tenella was 90% in each case.
